Experimental findings from ChEMBL document CHEMBL4043311, “Developing Equipotent Teixobactin Analogues against Drug-Resistant Bacteria and Discovering a Hydrophobic Interaction between Lipid II and Teixobactin” (J Med Chem, 2018) are described below.

Broadly, the MIC is the lowest concentration found to suppress growth. Read a low MIC as inhibition by little substance. Broadly, the Kd is a measure of binding affinity in units of concentration.

One assay concerns Streptococcus pyogenes. Description: Antibacterial activity against Streptococcus pyogenes ATCC 19615 after 20 hrs by broth microdilution method. The format is functional. Particulars: ATCC 19615, 20 h. The method, boiled down:
(§1)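 CLSI broth microdilution in cation-adjusted Mueller-Hinton broth with 3% lysed horse blood for streptococci and 0.002% polysorbate 80. Compounds taken from 10 mg/mL DMSO stocks and diluted in broth. Inoculum about 5×10^5 cells/mL. After 20 h at 37 °C, MIC read as lowest concentration with no visible growth. Done three times.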
(In general: Broth dilution looks for growth in wells or tubes with falling amounts of substance.)

Assay [1] deals with Streptococcus pneumoniae. Kind of assay: Antibacterial activity against Streptococcus pneumoniae D39 infected in C57BL/6J mouse at 1 x 10^4 cfu/mouse assessed as mouse survival rate at 1 to 5 mg/kg, iv administered 1 hr post infection measured after 48 hrs relative to control. The format is functional. The method, boiled down:
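C57BL/6J female mice, 6-8 weeks, infected i.p. with 0.2 mL S. pneumoniae D39 suspension (1×10^4 c.f.u. per mouse), an inoculum giving at least 90% mortality within 48 h; 6 per group. Single i.v. dose 1 h post-infection at 5, 2 or 1 mg per kg in PBS:Cremophor-EL:DMSO (94:5:1); vehicle and vancomycin (5 mg per kg) controls. Survival scored at 48 h; log-rank test.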

Assay [2] deals with Staphylococcus aureus. Description: Antibacterial activity against Staphylococcus aureus ATCC 29213 at lipid 2/test compound molar ratio 2 preincubated with lipid 2 for 30 mins followed by bacterial inoculation measured after overnight incubation. The format is functional. The method, boiled down: (§2)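 Test agent at 4x or 8x its broth MIC mixed with lipid II or C55-P (2x or 0.5x molar excess over compound) in MHII broth with 0.05% tween-80, 30 min at rt; exponential S. aureus ATCC 29213 then added to final OD600 0.001. Overnight at 37 °C; growth judged by eye and plate-reader absorbance. Run two or three times.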

Assay [3] concerns Streptococcus pneumoniae. Description: Antibacterial activity against Streptococcus pneumoniae D39 infected in C57BL/6J mouse at 5 x 10^4 cfu/mouse assessed as reduction of bacterial burden in blood at 1 to 5 mg/kg, iv administered 1 hr post infection measured after 12 to 22 hrs relative to control. The format is functional. The method, boiled down:
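Female C57BL/6J mice, 6-8 weeks, 4 per group, given 0.2 mL S. pneumoniae D39 i.p. (5×10^4 c.f.u. per mouse). At 1 h post-infection a single i.v. dose of 5 or 1 mg/kg was given in PBS:Cremophor-EL:DMSO (94:5:1). Vehicle and vancomycin 5 mg/kg groups were included. Blood c.f.u. counted at 12, 18 and 22 h.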

Assay [4] is described as follows: Binding affinity to Bacillus subtilis UDP-MurNAc-L-Ala-gamma-DGlu-meso-Dap-D-Ala-D-Ala by ITC method. The method, boiled down:
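Park's nucleotide was isolated from Bacillus subtilis. ITC run at 25 °C in DMSO:H2O (85:15). The lipid II analogue (0.375 mM) was titrated into 0.025 mM test compound.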
(In general: ITC needs no label: the signal is the heat of the interaction.)

The subject of assay [5] is Staphylococcus aureus. Description: Antibacterial activity against Staphylococcus aureus ATCC 29213 at undecaprenyl-phosphate/test compound molar ratio 0.5 to 2 preincubated with undecaprenyl-phosphate for 30 mins followed by bacterial inoculation measured after overnight incubation. The format is functional. The method, boiled down: as §2
The test system of assay [6] is Staphylococcus aureus. Description: Antibacterial activity against methicillin-resistant Staphylococcus aureus BAA-1695 after 20 hrs by broth microdilution method. The class given is functional. Particulars: BAA-1695, 20 h. The method, boiled down:
(§3)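 Broth microdilution per CLSI in cation-adjusted Mueller-Hinton broth with 0.002% polysorbate 80. Analogues were made up as 10 mg/mL DMSO stocks, then diluted in MHB. Inoculum approx. 5×10^5 cells/mL. Incubated 20 h at 37°C; MIC taken as the lowest concentration with no visible growth. Run three times.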

In assay [7] the test system is Staphylococcus aureus. Kind of assay: Antibacterial activity against methicillin-sensitive Staphylococcus aureus TH 4806 after 20 hrs by broth microdilution method. The settings on record: TH 4806, 20 h. The class given is functional. The method, boiled down: as §3
The next assay deals with Enterococcus faecalis. Description: Antibacterial activity against […] Enterococcus faecalis ATCC 29212 after 20 hrs by broth microdilution method. The class given is functional. Particulars: ATCC 29212, 20 h. The method, boiled down: as §3
The test system of assay [8] is Staphylococcus aureus. Kind of assay: Antibacterial activity against Staphylococcus aureus ATCC 29213 at lipid 2/test compound molar ratio 0.5 preincubated with lipid 2 for 30 mins followed by bacterial inoculation measured after overnight incubation. The class given is functional. The method, boiled down: as §2
Assay [9] can be described thus: Binding affinity to undecaprenyl-phosphate at 1 to 4 nmol after 30 mins by TLC method. The method, boiled down:
(§4)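 Lipid II or C55-P (1 nmol) incubated with 1, 2, 3 or 4 nmol compound in 50 mM Tris/HCl pH 7.5, 30 min at rt. Extracted twice with pyridinium acetate (6 M, pH 4.2)/butanol (1:2), then washed with butanol-saturated water. Organic phase run on silica TLC in chloroform/methanol/water/ammonia (88:48:10:1) and stained with phosphomolybdic acid; loss of lipid band scored. Done twice.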

The test system of assay [10] is Streptococcus pneumoniae. Description: Antibacterial activity against Streptococcus pneumoniae D39 after 20 hrs by broth microdilution method. The format is functional. The settings on record: D39, 20 h. The method, boiled down:
as §1

Assay [11] can be described thus: Binding affinity to lipid 2 at 4 nmol after 30 mins by TLC method. The method, boiled down:
as §4

Assay [12] in a line: Binding affinity to lipid 2 at 1 to 4 nmol after 30 mins by TLC method. The method, boiled down: as §4

The structures appear in SMILES notation. Values after ≈ are worked out from the molar mass of the structure shown. Active and inactive are the calls of the source. The rule behind the calls is not given here. Where only a bound is given, the exact number is not on record here.

Turning to `CC[C@@H](C)[C@@H](NC(=O)[C@@H](CCC(N)=O)NC(=O)[C@H](CO)NC(=O)[C@@H](NC(=O)[C@H](N)Cc1ccc(-c2ccccc2)cc1)[C@@H](C)CC)C(=O)N[C@H](C(=O)N[C@@H](CO)C(=O)N[C@H]1C(=O)N[C@@H](C)C(=O)N[C@@H](CCCCN)C(=O)N[C@@H]([C@@H](C)CC)C(=O)O[C@H]1C)[C@@H](C)CC`, the MIC against Streptococcus pyogenes was less than 0.25 µg/mL; in the assay with Staphylococcus aureus [6] it was 0.5 µg/mL (≈ 0.391 µM); in the assay on Staphylococcus aureus [7] it was 0.5 µg/mL (≈ 0.391 µM); against Enterococcus faecalis, 0.5 µg/mL (≈ 0.391 µM); in the assay on Streptococcus pneumoniae [10], less than 0.032 µg/mL. In the assay on Streptococcus pneumoniae [1], the Survival is reported as 100%. Besides, the result (in the assay on Staphylococcus aureus [2]; in assay [9]; in [11]) was inactive. Also, in the assay with Streptococcus pneumoniae [3], the Activity was found to be 6 deltalog10CFU/ml. Moreover, in [4], the equilibrium dissociation constant (Kd) was 23 µM. In addition, the result with Staphylococcus aureus [5] and in the assay on Staphylococcus aureus [8] was Active.

As to `CC[C@@H](C)[C@@H](NC(=O)[C@@H](CCC(N)=O)NC(=O)[C@H](CO)NC(=O)[C@@H](NC(=O)[C@H](N)Cc1ccc(-c2ccccc2)cc1)[C@@H](C)CC)C(=O)N[C@H](C(=O)N[C@@H](CO)C(=O)N[C@H]1C(=O)N[C@@H](C)C(=O)N[C@@H](CCCCN)C(=O)N[C@@H]([C@@H](C)CC)C(=O)N[C@H]1C)[C@@H](C)CC`, the MIC with Streptococcus pyogenes is less than 0.25 µg/mL; against Staphylococcus aureus [6], 0.25 µg/mL (≈ 0.196 µM); in the assay on Staphylococcus aureus [7], 0.25 µg/mL (≈ 0.196 µM); against Enterococcus faecalis it was 0.5 µg/mL (≈ 0.391 µM); in the assay with Streptococcus pneumoniae [10], less than 0.032 µg/mL. Further, the result (in the assay on Staphylococcus aureus [2]; in assay [9]) was inactive. In addition, the result (in the assay on Staphylococcus aureus [5]; with Staphylococcus aureus [8]; in assay [12]) was Active.
